Bioassay records: PubChem, Johns Hopkins Ion Channel Center
RGS4 block: RGS4 inhibitors, primary screen, cell-based, HEK293 M3R inducible RGS4, calcium flux. Regulator of G-protein signaling 4 (Homo sapiens), P49798. Fluo-4 calcium flux; stronger effect = higher value; triggered by carbachol at its EC20. B-score at 10 µM. 310,000 tested, 0.45% active;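 active = B-score, a plate-corrected calcium signal, over three deviations above library mean, with baseline fluorescence within five deviations of library mean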;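 also: RGS4 expression induced by doxycycline in cells with stable M3 receptor; B-score is computed from the integrated fluorescence ratio over baseline after carbachol; higher B-score means a larger calcium signal and so more RGS4 inhibition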
Target sequence (P49798 whole entry, looked up): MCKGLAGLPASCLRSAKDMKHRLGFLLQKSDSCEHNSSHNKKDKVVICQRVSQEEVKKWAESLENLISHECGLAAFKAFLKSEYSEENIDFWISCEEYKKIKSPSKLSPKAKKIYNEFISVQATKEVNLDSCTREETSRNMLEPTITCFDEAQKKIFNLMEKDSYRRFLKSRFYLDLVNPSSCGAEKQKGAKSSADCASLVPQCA
MrgX1 agonist: agonists of human MrgX1 receptor, primary screen, HEK293 cells, Fluo-4 calcium flux; 310,000 tested, 0.44% active; Fluo-4 calcium fluorescence, agonist mode; stronger effect = higher value; B-score at 10 µM;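 active = calcium response B-score plate-corrected fluorescence ratio at least 3 library SD, with starting fluorescence B-score inside 5 SD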
Target sequence (Q96LB2 whole entry, looked up): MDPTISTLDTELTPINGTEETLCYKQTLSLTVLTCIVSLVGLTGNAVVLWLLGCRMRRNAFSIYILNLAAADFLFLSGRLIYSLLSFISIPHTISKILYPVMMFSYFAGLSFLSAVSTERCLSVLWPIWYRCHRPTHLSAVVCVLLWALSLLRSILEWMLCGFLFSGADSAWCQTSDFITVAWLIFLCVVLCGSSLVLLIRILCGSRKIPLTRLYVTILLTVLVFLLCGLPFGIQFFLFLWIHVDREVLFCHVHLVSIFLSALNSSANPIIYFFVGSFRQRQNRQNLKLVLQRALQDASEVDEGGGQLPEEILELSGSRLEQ
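System – MrgX1-expressing HEK293 cells · Incubation – cells plated overnight, dye loaded 0.5 h 37 °C, 0.5 h room temperature · Technique – kinetic Fluo-4 NW fluorescence of intracellular calcium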
RGS4 act: RGS4 potentiators or activators, primary screen, cell-based, HEK293 M3R inducible RGS4, calcium flux; B-score at 10 µM; 310,000 tested, 0.92% active; carbachol calcium flux Fluo4; stronger effect = lower value; AID 463111, 2010;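 active = B-score of the integrated calcium signal more than 4 SD below the library mean, with starting fluorescence not abnormally high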;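 also: negative B-score means reduced calcium response which marks RGS4 activation or potentiation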
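Test system: HEK293 cells with stable M3R and inducible RGS4; also added: carbachol at ECmax as muscarinic agonist stimulus; schedule: dye loading 30 min 37 °C, buffer rest 30 min RT; technique: kinetic calcium fluorescence imaging with Fluo4-AM dye, 2 µM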
MrgX1 allo act: positive allosteric modulators of MrgX1, primary screen, HEK293 cells, Fluo-4 calcium flux; FDSS; stronger effect = higher value; B-score at 10 µM; 310,000 tested, 0.63% active; AID 588675, 2011;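 active = plate-corrected calcium response at least 3 library SD above typical, normal starting fluorescence, not activating the receptor alone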;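 also: compound read alongside a low EC10 to EC30 dose of BAM8-22 agonist; peak minus trough fluorescence over baseline measured at the second addition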
MrgX1 antagonist: antagonists of human MrgX1 receptor, primary screen, HEK293 cells, Fluo-4 calcium flux; B-score at 10 µM; Mas-related G-protein coupled receptor member X1 (Homo sapiens), Q96LB2; 310,000 tested, 1.3% active; BAM8-22 antagonism; stronger effect = lower value;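 active = calcium-response B-score plate-corrected more than 3 library SD below zero, starting fluorescence within 5 deviations, no agonist response on first addition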;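 also: peak minus trough fluorescence over baseline after final BAM8-22 challenge near maximal dose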
* = called active by the depositor; i = inactive; . = no result given. Only some compounds are listed: those with a hit (about 3.5% of all), similar ones and a draw of the others.

SMILES | RGS4 block | MrgX1 agonist | RGS4 act | MrgX1 allo act | MrgX1 antagonist
O=C(OCC(=O)N1CCN(C(=O)c2ccco2)CC1)c1cc(-c2ccc(Cl)c(Cl)c2Cl)nc2ccccc12 | i | i | i | i | i
CCOC(=O)/C(C#N)=C/c1cc2ccc(C)cc2nc1Cl | i | i | i | i | i
C/C(=N/NC(=O)c1ccccc1O)c1ccc(N2C(=O)C3CCCCC3C2=O)cc1 (stereo unspecified) | i | i | i | i | -8*
Fc1ccc(CNc2nc(-c3cccnc3)nc3ccccc23)cc1 | i | 35* | -7.1* | i | i
COc1ccc(NC(=O)C2CCN(S(=O)(=O)c3cccc4nonc34)CC2)cc1 | i | i | i | i | i
COc1ccc(C(=O)N2CCCC(Nc3ccc(C(C)C)cc3)C2)c(OC)n1 (stereo unspecified) | i | i | i | i | i
Cc1ccc(N2C(=O)c3ccccc3C2C(=O)c2ccc(C)c(C)c2O)cc1 (stereo unspecified) | i | i | -7* | i | i
COc1cc(OC)c(/C=C2\SC(=O)N(CC(=O)Nc3ccccc3F)C2=O)c(OC)c1 | i | i | i | i | i
Cc1c(OCC(=O)N[C@@H](Cc2c[nH]c3ccccc23)C(=O)O)ccc2c1oc(=O)c1ccccc12 | i | i | i | i | i
COc1ccc(C(=O)NNC(=S)NC(=O)c2cc(-c3ccccc3)nc3ccccc23)cc1 | i | i | i | i | -6.8*
Cc1coc2cc3oc(=O)c(CCC(=O)NCCCn4ccnc4)c(C)c3cc12 | i | i | i | i | i
CC1=C/C(=C\C=C(C#N)C#N)N(C)c2ccccc21 | i | i | i | i | -5.7*
Cc1ccc(C(=O)/C=C/c2ccc(Br)cc2)o1 | i | i | i | i | i
CN(CC(=O)Nc1c(Cl)cccc1Cl)C(=O)c1cc(-c2cccs2)nn1-c1ccccc1 | i | i | i | i | i
Cc1c(Cl)c([N+](=O)[O-])nn1CCCC(=O)Nc1c(C)n(C)n(-c2ccccc2)c1=O | i | i | -7.3* | i | i
CCOC(=O)COc1ccc(S(=O)(=O)Nc2ccc3c(c2)OCO3)cc1 | i | i | -8.5* | i | i
CCCCC(=O)NC(=S)NNC(=O)CCc1ccccc1 | i | 49* | i | i | i
CC(Oc1ccccc1)C(=O)NNS(=O)(=O)c1ccc([N+](=O)[O-])cc1 (stereo unspecified) | i | i | i | i | i
CC(=O)Oc1c(C)c(C)c2c(c1C)CC[C@@](C)(CCC[C@H](C)CCC[C@H](C)CCCC(C)C)O2 | . | i | . | i | i
CS(=O)(=O)N1CCN(Cc2cc(=O)n3ccsc3n2)CC1 | i | i | i | i | i
C=CCN(C)CC/C=C1\c2ccccc2CSc2ccccc21 | i | i | -11* | i | i
C[C@]12C=CC(=O)C=C1CC[C@@H]1C2=CC[C@]2(C)[C@@H](C(=O)CN3CCN(c4cc(N5CCCC5)nc(N5CCCC5)n4)CC3)CC[C@@H]12 | i | 38* | i | i | i
O=C(NC1=C(Nc2ccc(Cl)cc2)C(=O)c2ccccc2C1=O)c1ccccc1 | i | i | i | i | i
COc1ccc(CNC(=O)CSc2nc3ccc(N)cc3s2)cc1 | i | i | i | i | i
CCc1nc(SCC(=O)N2CCCC2)c2c(=O)n(C)c(=O)n(C)c2n1 | i | i | i | i | i
SMILES | RGS4 block | MrgX1 agonist | RGS4 act | MrgX1 allo act | MrgX1 antagonist
O=C1Nc2ccccc2C1(O)C/C(=N/O)c1ccccc1 (stereo unspecified) | i | i | i | i | -7.5*
CC(C)CC(=O)NC(NC(=S)Nc1sc2c(c1C#N)CCCC2)C(Cl)(Cl)Cl (stereo unspecified) | i | i | i | i | -4.5*
CCCCN(CCCC)CCCN1CC(=O)N2[C@@H](Cc3c([nH]c4ccccc34)C2(C)C)C1=O | i | i | -8.4* | i | i
CCN1CCc2c(sc(NC(=O)c3cc4ccccc4cc3OC)c2C(N)=O)C1 | i | i | i | i | i
CC(Oc1ccccc1)c1nnc(SCC(=O)NC2CC2)n1C (stereo unspecified) | i | i | i | i | i
CCc1cc2cc(C)ccc2nc1SCC(=O)NC1CCCC1 | i | i | i | i | i
O=C(Nc1ccc(CN2CCCCC2)cc1)c1cc(Br)ccc1Cl | i | i | i | i | -5.5*
COc1cc(/C=C2/C(=N)N3C=CSC3=NC2=O)ccc1OCCOc1ccc(NC(C)=O)cc1 | i | i | i | 14* | i
O=[N+]([O-])c1ccc2oc(C(O)c3cccc(Cl)c3)cc2c1 (stereo unspecified) | i | i | i | 8.5* | i
CCCN(CC1CC1)C(=O)COC(=O)c1ccc(CNS(=O)(=O)c2ccc(F)c(Cl)c2)cc1 | i | i | i | i | -4.9*
CN1OC(Cn2cc(C#N)c(=O)n(C)c2=O)CC1c1ccccc1 (stereo unspecified) | i | i | i | i | -5.8*
Clc1ccc(OCCCN2CCCC2)cc1Cl | i | i | i | i | i
C=CCN(CC=C)C(=S)NC(=O)/C=C/c1ccc(OC)cc1 | i | i | i | 8.9* | i
CCCC1(C)Nc2ccccc2-c2nc3ccccc3n21 (stereo unspecified) | i | i | i | i | i
NC(=O)c1coc(-c2ccccc2)n1 | i | i | -7.1* | i | i
CCN(CC)CCC/C(=N\O)C(O)(c1ccccc1)c1ccccc1 | i | i | -10* | i | i
O=C(N/N=C/c1ccccc1Cl)c1ccncc1 | i | i | i | i | i
CSc1ccc(Cl)c(C(=O)NCCOc2cc(C)ccc2C(C)C)c1 | i | i | -7.2* | i | i
Cc1ccccc1NS(=O)(=O)c1c(C(=O)N2CCCCCC2)c(C)n(C)c1C | i | i | i | i | i
CCCC(=O)C1=C(O)C(C(=O)OC)C(C)(C)CC1=Nc1cccc2ccccc12 (stereo unspecified) | i | i | i | 8.1* | i
Cc1ccccc1OCC(=O)Nc1ccc(C)c(S(=O)(=O)N2CCCCCC2)c1 | i | i | i | i | i
COc1ccc(N2C(=O)CSC2c2ccc3c(c2)OCO3)cc1 (stereo unspecified) | i | i | -7* | i | i
Cc1ccccc1NC(=O)CSc1n[nH]c(-c2ccccn2)n1 | i | i | i | i | i
O=C(Nc1ccc(-c2cn3c(n2)SCC3)cc1)c1ccc2ccccc2n1 | i | i | -7.4* | i | i
